Assay results reported in ChEMBL document CHEMBL3272174, “Molecular structural effects involved in the interaction of quinolinemethanolamines with DNA. Implications for antimalarial action” (1977).
Activity calls are given as the source filed them.

What was measured:
Calf thymus DNA [1] = assay: Binding affinity to calf thymus DNA assessed as melting temperature at 10^-4 M by thermal denaturation assay; format: nucleic-acid assay; details: Bos taurus
Method in brief: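 Calf thymus DNA dissolved in standard buffer (3.8×10^-3 M NaH2PO4, 5×10^-4 M EDTA, pH 7.0, ionic strength 0.0095) and dialyzed against it. Thermal denaturation: DNA at 10^-4 M (nucleotide equivalents), drug at 10^-4 M. Absorbance recorded as a function of temperature in stoppered 1.0-cm quartz cuvettes, with a thermistor in the cell block.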

Calf thymus DNA [2] = assay: Binding affinity to sonicated calf thymus DNA by viscometric titrations; format: nucleic-acid assay; details: Bos taurus
Method in brief: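 Sonicated calf thymus DNA (1.0-3.0 mL) titrated with small aliquots of concentrated drug stock in a semimicro Ubbelohde dilution viscometer at 25 °C, in standard buffer. Volume change stayed at or below 3%, and DNA dilution was corrected. Reduced specific viscosity ratio plotted against drug/nucleotide molar ratio.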

Calf thymus DNA [3] = assay: Binding affinity to sonicated calf thymus DNA at 10^-3 M by spectroscopy; format: nucleic-acid assay; details: Bos taurus
Method in brief: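 Difference spectra: sonicated calf thymus DNA (2.3×10^-3 M) and drug (3.5×10^-4 M) in standard pH 7.0 phosphate/EDTA buffer were loaded in separate compartments of 10-mm tandem cells to set a baseline. Equal volumes were then mixed and read against the separated solutions.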

Plasmodium berghei [4] = assay: Antimalarial activity against Plasmodium berghei infected in mouse assessed as increase in mean survival time at 80 to 640 mg/kg measured after 60 days post infection relative to control; format: functional, organism-based
Escherichia coli [5] = assay: Binding affinity to closed circular superhelical Escherichia coli ColE1 DNA by viscometric titrations
Escherichia coli [6] = assay: Inhibition of Escherichia coli RNA polymerase assessed as reduction in RNA transcription at compound/DNA molar ratio of 1
Calf thymus DNA [7] = assay: Binding affinity to calf thymus DNA assessed as melting temperature at 10^-5 M by thermal denaturation assay; format: nucleic-acid assay; details: Bos taurus
Method in brief: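 Thermal melting of dialyzed calf thymus DNA (10^-4 M nucleotide) with drug at 10^-5 M, in standard phosphate/EDTA buffer at pH 7.0. Absorbance followed against temperature in 1.0-cm stoppered quartz cuvettes, with temperature monitored by a cell-block thermistor.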

Plasmodium berghei [8] = assay: Antimalarial activity against Plasmodium berghei infected in mouse assessed as increase in mean survival time at 640 mg/kg measured after 60 days post infection relative to control; format: functional
Method in brief: (§1)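 Tested at Walter Reed Army Institute of Research (communicated data) in mice infected with P. berghei. Five mice per test. Read-out is the increase in mean survival time (ΔMST, days) over the control group. Activity is defined as ΔMST above 6.1 days. Cure (C) is scored when at least one of the five mice survives to 60 days postinfection.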

Plasmodium berghei [9] = assay: Antimalarial activity against Plasmodium berghei infected in mouse assessed as increase in mean survival time at 80 mg/kg measured after 60 days post infection relative to control; format: functional; method in brief: as §1
Plasmodium berghei [10] = assay: Antimalarial activity against Plasmodium berghei infected in mouse assessed as increase in mean survival time at 320 mg/kg measured after 60 days post infection relative to control; format: functional; method in brief: as §1
Plasmodium berghei [11] = assay: Antimalarial activity against Plasmodium berghei infected in mouse assessed as increase in mean survival time at 40 mg/kg measured after 60 days post infection relative to control; format: functional; method in brief: as §1
Plasmodium berghei [12] = assay: Antimalarial activity against Plasmodium berghei infected in mouse assessed as increase in mean survival time at 160 mg/kg measured after 60 days post infection relative to control; format: functional; method in brief: as §1

## O[C@@H](c1cc(C(F)(F)F)nc2c(C(F)(F)F)cccc12)[C@H]1CCCCN1 (relative stereo)
Calf thymus DNA [1]
  Tm: 63 °C
Calf thymus DNA [2]
  Activity: inactive
Calf thymus DNA [3]
  Activity: Active
Plasmodium berghei [4]
  Activity: Active
Escherichia coli [5]
  Activity: inactive
Escherichia coli [6]
  Activity: inactive

## CCN(CC)CCCC(C)Nc1ccnc2cc(Cl)ccc12 (configuration not stated)
Calf thymus DNA [2]
  Activity: Active
Calf thymus DNA [7]
  Tm: 75 °C
Escherichia coli [5]
  Activity: inactive

## COc1cccc2c1C(=O)c1c(O)c3c(c(O)c1C2=O)C[C@@](O)(C(C)=O)C[C@@H]3O[C@H]1C[C@H](N)[C@H](O)[C@H](C)O1
Escherichia coli [6]
  Activity: Active

## NCCCCN
Escherichia coli [5]
  Activity: inactive

## NC(=O)c1cc(C(O)C2CCCCN2)c2cccc(C(F)(F)F)c2n1 (configuration not stated)
Calf thymus DNA [1]
  Tm: 64.9 °C
Calf thymus DNA [2]
  Activity: Active
Plasmodium berghei [8]
  fold change (FC): 7.9
Plasmodium berghei [9]
  fold change (FC): 0.3
Plasmodium berghei [10]
  fold change (FC): 0.7
Plasmodium berghei [11]
  fold change (FC): 0.3
Calf thymus DNA [3]
  Activity: Active
Escherichia coli [5]
  Activity: inactive
Plasmodium berghei [12]
  fold change (FC): 0.5

## C=C[C@H]1CN2CC[C@H]1C[C@H]2[C@H](O)c1ccnc2ccc(OC)cc12
Calf thymus DNA [1]
  Tm: 66.3 °C
Calf thymus DNA [2]
  Activity: Active
Calf thymus DNA [3]
  Activity: Active

## OC(c1cc(C(F)(F)F)nc2c(F)cccc12)C1CCCCN1 (configuration not stated)
Calf thymus DNA [1]
  Tm: 61.5 °C
Calf thymus DNA [2]
  Activity: inactive
Plasmodium berghei [9]
  fold change (FC): 4.1
Plasmodium berghei [10]
  fold change (FC): 7.1
Calf thymus DNA [3]
  Activity: Active
Escherichia coli [5]
  Activity: inactive

## CCN(CC)CCCC(C)Nc1c2ccc(Cl)cc2nc2ccc(OC)cc12 (configuration not stated)
Calf thymus DNA [2]
  Activity: Active
Calf thymus DNA [7]
  Tm: 88 °C
Escherichia coli [5]
  Activity: Active
